CSN deneddyl inh – CSN deneddylation inhibition; Q92905; Purified CSN, SCF-Nedd8-OG deneddylation, fluorescence polarization; inhibition, % at 12.5 µM; 0.38% of 360,000 active;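 active = pattern-corrected inhibition above about 35%, with an unprinted fluorescence ratio check between 0.5 and 1.5, limit read from the data, passing the limit was not always enough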;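 note: 0% = enzyme with substrate and 100% = substrate without enzyme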
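Schedule: reaction 90 min, room temperature / Assay system: HEK293T-derived human Csn5 enzyme / Input: Csn5 at 0.24 nM final / Measure: inhibition of Csn5 cleavage, % / Control set: substrate-only high control, full reaction low control / Technique: fluorescence polarization of the substrate / Buffer or medium: Tris/NaCl/DTT buffer, pH 7.5 / Reagent: SCFSkp2-Nedd8OG substrate at 10 nM final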
HNF4A DNA FP – change in binding of human HNF4 alpha to DNA; 0.3% of 360,000 active; activity change, % at 10 µM; HNF4a-FITC DNA binding, fluorescence polarization, 1 h; AID 1224865; in the data active = activity change above about 30%, passing the limit was not always enough
TPT1 inhibitor – blocks Candida albicans tRNA 2'-phosphotransferase. inhibition, % at 5 µM. recombinant caTPT1, FP RNA substrate dephosphorylation. 0.81% of 300,000 active;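 active = inhibition above the mean of all tested compounds plus 3 SD, set per screening campaign, cut at about 24% in these data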;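 note: plate controls were DMSO alone for no effect and ferristatin control at 100 nM for full effect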
ATG4B inh – ATG4B (human) cysteine protease inhibition. ATG4B cleavage of LC3-PLA2, NBD-HPC fluorescence, 1 h. 0.51% of 340,000 active. inhibition, % at 8.33 µM. AID 504462; in the data active = inhibition above about 40%
Rpn11 block – inhibitors of human proteasome Rpn11. O00487. human 26S proteasome, Ub4-pepOG fluorescence polarization; 20S core pre-blocked with epoxomicin. inhibition, % at 20 µM. 0.59% of 360,000 active. AID 588493;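 active = inhibition at 20 µM, scaled to each plate's controls, above about 33%, limit read from the data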
Target sequence (O00487 whole entry, looked up): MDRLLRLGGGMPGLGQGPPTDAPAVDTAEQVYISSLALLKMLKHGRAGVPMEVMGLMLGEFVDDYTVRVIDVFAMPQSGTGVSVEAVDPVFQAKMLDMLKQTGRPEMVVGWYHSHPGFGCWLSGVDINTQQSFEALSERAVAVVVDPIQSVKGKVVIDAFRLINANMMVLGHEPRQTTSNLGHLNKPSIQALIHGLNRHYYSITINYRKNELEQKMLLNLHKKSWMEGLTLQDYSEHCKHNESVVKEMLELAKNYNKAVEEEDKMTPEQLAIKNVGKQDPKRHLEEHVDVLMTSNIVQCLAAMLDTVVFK
SENP1 inh – SENP1 (human) catalytic domain inhibition; AID 624204; 0.21% of 360,000 active; recombinant SENP1 catalytic domain, CyPet-SUMO1-YPet FRET cleavage; inhibition, % at 10 µM; Q9P0U3;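 active = inhibition at least 30% at 10 µM, raw YFP signal under a set limit, fluorescence ratio 0.5 to 1.5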;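 note: 0% = enzyme with DMSO and 100% = no enzyme wells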
Target sequence (Q9P0U3 419-644 limits assumed): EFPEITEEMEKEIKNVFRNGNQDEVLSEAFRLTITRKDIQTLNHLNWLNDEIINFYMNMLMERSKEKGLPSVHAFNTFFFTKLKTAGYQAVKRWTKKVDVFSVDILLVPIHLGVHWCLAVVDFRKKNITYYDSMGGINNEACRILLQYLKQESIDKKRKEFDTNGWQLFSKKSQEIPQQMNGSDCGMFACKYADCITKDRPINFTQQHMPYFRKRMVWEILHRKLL
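Material – human SENP1 catalytic domain · Input – SENP1 enzyme, 20 pM final · Compound dosing – single concentration of 10 µM compound, 0.5% DMSO final · Timing – enzyme reaction for 50 min at room temperature, dark · Measured by – FRET fluorescence in CFP and YFP emission channels · Control set – no-enzyme wells low, DMSO-plus-enzyme wells high control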
ATG4B conf – ATG4B (human) inhibition, single-dose confirmed | ATG4B protease fluorescent substrate cleavage assay | AID 504757 | inhibition, % at 8.33 µM | shares compounds with ATG4B inh | 92% of 320 active; in the data active = inhibition above about 39%
PLA2 counter – PLA2 (human) inhibition in ATG4B counter-screen; shares compounds with ATG4B inh; purified PLA2, NBD-C6-HPC fluorescence, 45 min; inhibition, % at 8.33 µM; 66% of 1,600 active; AID 588402; in the data active = inhibition above about 50%
Target sequence (P04054 whole entry, looked up): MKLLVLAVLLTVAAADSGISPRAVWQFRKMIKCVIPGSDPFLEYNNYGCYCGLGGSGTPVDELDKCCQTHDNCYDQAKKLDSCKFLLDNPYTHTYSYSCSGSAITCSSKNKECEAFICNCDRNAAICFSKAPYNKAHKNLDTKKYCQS
An asterisk follows results filed as active; x = no result shown. The list is not random: actives were taken first. Their share in the collection is about 2%.

SMILES	CSN deneddyl inh	HNF4A DNA FP	TPT1 inhibitor	ATG4B inh	Rpn11 block	SENP1 inh	PLA2 counter	others
COc1cccc(OCc2cc(C(=O)N(C)Cc3nccn3C)no2)c1	1.7	2.9	-0.3	2.4	-16.3	0.8	x
COc1ccc(-n2nc(C(=O)NCC(=O)NC(C)C)c3ccccc3c2=O)cc1Cl	-4.4	4.4	2.5	4.0	11.7	2.3	x
CC(Sc1ccc(Cl)cc1)C(=O)Nc1ccccc1-c1ccccc1 (stereo not given)	-18.0	-1.2	-1.1	50.1*	11.4	0.6	33.8	ATG4B conf=70.9*
O=C(O)C(=Cc1ccccc1[N+](=O)[O-])c1ccc2c(c1)OCO2	0.3	-4.2	x	x	-7.8	-2.9	x
CC(C)(C)n1nnnc1C(c1ccccc1)N1CCN(C(=O)C2CCCO2)CC1 (stereo not given)	1.6	1.0	x	x	x	1.8	x
Clc1cccc(-c2nnc(SC/C=C/c3ccccc3)n2Cc2ccco2)c1	0.8	0.8	3.5	54.8*	0.6	-2.5	56.2*
Oc1nc(Nc2cccc(Cl)c2)sc1/C=C1\C=Nc2ccccc21	3.8	3.5	2.0	73.4*	32.2	-81.1	83.3*
Cc1cccc(C(=O)Nc2sc(-c3ccccc3)cc2C(=O)O)c1	7.7	-6.2	2.5	68.2*	3.1	-9.5	75.2*
CCOC(=O)N1CCN(c2cc(=O)n(C3CCCCC3)c(=O)[nH]2)CC1	-0.3	1.2	-3.9	-12.1	-1.0	2.3	x
O=C(O)c1oc2ccccc2c1-n1cccc1	2.0	2.7	-2.8	57.7*	3.7	1.8	56.6*
Cc1ccc(S(=O)(=O)N2CCN(C(=O)CCC(=O)NCc3cccc(C(F)(F)F)c3)CC2)cc1	13.4	-2.2	-1.8	70.8*	1.5	-1.2	77.6*
Cc1nn(-c2ccccc2)c(Cl)c1/C=N/Nc1ccc(S(=O)(=O)Nc2ccccc2C(=O)O)cc1[N+](=O)[O-]	-2.1	-15.8	2.4	66.5*	4.2	1.7	47.2
Cc1ccc(S(=O)(=O)Oc2ccccc2/C=C2\SC(=O)NC2=O)cc1	11.2	0.5	3.6	0.8	1.4	1.0	x
O=C(Nc1cc(S(=O)(=O)Nc2ccc(Cl)cc2)ccc1N1CCCCC1)c1ccc(F)cc1	-5.5	2.0	-0.6	42.3*	6.6	-4.4	27.5
CCCCCCSc1nnc(-c2cnn(-c3ccccc3)c2-n2cccc2)n1C	1.6	1.9	-7.3	43.9*	-3.5	-1.2	58.1*
S=c1[nH]nc(CSCc2ccccc2Cl)n1C1CCCCC1	3.2	-0.2	x	54.9*	-4.8	0.2	63.3*
CSc1nc(N)nc2c1ncn2CC(=O)NCc1ccc2[nH]ccc2c1	-4.4	-0.5	x	x	3.3	0.1	x
CCOc1cc(C(=O)N(C)CC(=O)Nc2cccc3ccccc23)ccc1OC	-6.4	3.3	x	-24.7	4.8	-4.3	x
CCOc1ccc(C(=O)C2CCN(CC(=O)Nc3ccccc3N3CCOCC3)CC2)cc1	5.1	-0.1	-0.2	44.0*	3.0	0.8	33.6	ATG4B conf=65.3*
CN(C)c1ccnc(Oc2ccc(C(C)(C)C)cc2)c1C#N	-1.5	-1.6	0.0	74.5*	0.0	1.4	80.2*
Clc1ccc2nc(-c3cccc(Br)c3)c(Cc3ccccc3)n2c1	14.7	10.9	x	x	19.5	-0.8	x
Cc1c(Cl)c([N+](=O)[O-])nn1CCCC(=O)O	-1.1	-0.8	-4.8	-3.1	-4.5	2.1	x
Cc1cc(C2C(=O)NC(=O)C2=O)c(C)cc1Br (stereo not given)	5.8	-0.4	x	-1.8	2.2	2.0	x
CC[C@H]1C=C[C@@H](C(C(=O)OC)C(=O)OC)CN1C(C)=O	-0.9	0.6	x	x	-9.2	2.1	x
O=C1[C@H](Cc2ccccc2)NCC=CC[C@H](c2ccc(Cl)cc2)N1Cc1ccc(Cl)cc1	3.3	-0.8	x	45.5*	5.5	1.5	80.5*
SMILES	CSN deneddyl inh	HNF4A DNA FP	TPT1 inhibitor	ATG4B inh	Rpn11 block	SENP1 inh	PLA2 counter	others
CCC(OC(=O)c1ccco1)C(=O)NCc1ccc(OC)cc1 (stereo not given)	-1.2	6.2	-0.1	-6.0	-0.7	-0.2	x
O=C1N[C@@H](c2ccccc2)COC(=O)[C@@H](Cc2ccc(F)cc2)C/C=C\C[C@@H]1CC(=O)N(CCO)Cc1ccccc1	1.7	5.1	x	50.0*	5.1	1.6	54.0*
CN(C)c1ccc(C(O)c2cc3ccccc3s2)cc1 (stereo not given)	2.6	4.5	x	-0.6	-0.5	0.0	x
Cc1cc(=O)oc2cc(Oc3ccc(C(N)=O)cc3[N+](=O)[O-])ccc12	-4.9	-0.9	-2.7	25.9	-4.0	-1.9	x
COCCNc1nc(SCc2ccccc2)nc2sc3c(c12)CCC3	0.5	-1.1	-1.2	46.4*	0.3	-3.3	60.3*
O=S(=O)(Nc1nc2ccccc2nc1N1CCc2ccccc2C1)c1ccc(Cl)cc1	-1.0	4.8	2.9	40.1*	7.7	-10.6	4.3	ATG4B conf=85.5*
COC(=O)N/N=C/c1cn(Cc2ccc(Cl)cc2Cl)c2ccccc12	1.0	-4.2	-1.9	53.3*	-1.9	0.6	60.8*
COc1cc(CCN(C(=O)c2cc3ccccc3[nH]2)C(C)c2nc3ccccc3[nH]2)cc(OC)c1 (stereo not given)	-0.1	-0.1	x	x	0.1	-2.0	x
C[C@H](CO)N1C[C@H](C)[C@@H](CN(C)S(C)(=O)=O)Oc2ccc(N(C)C)cc2C1=O	-0.1	0.1	x	-3.7	-8.5	-0.4	x
NS(=O)(=O)c1cccc(NC(=O)CN2CCc3ccccc32)c1	-0.7	1.0	-37.8	-16.4	10.9	-17.5	x
COc1ccccc1S(=O)(=O)N(C)C[C@H]1OCc2cnnn2CCCC(=O)N([C@@H](C)CO)C[C@@H]1C	0.5	2.4	x	x	4.9	1.2	x
Cc1ccc(NC(=O)c2sccc2C)nc1	-1.7	2.0	0.0	6.1	-4.4	0.0	x
Cc1cccc(C(=O)O/N=C2\CCCc3ccccc32)c1	-4.8	2.1	-0.3	44.9*	-5.0	0.6	50.0
COC(=O)c1cccc(NC(=S)Nc2cccc(Cl)c2Cl)c1	-4.9	-0.6	0.6	44.1*	-6.6	-1.5	47.9
Cc1cc(C2=CC(=O)C[C@H](c3ccc4c(c3)OCO4)C2)ccc1F	-1.6	-1.9	x	-3.7	-0.3	-0.1	x
CCN(CC)C(=O)CSc1nc2c(sc(=S)n2CC)c(=O)n1-c1ccccc1	7.1	7.8	-0.5	-2.8	4.1	-1.8	x
CCOc1ccccc1C(=O)N/N=C/c1coc2ccc(C)cc2c1=O	10.7	-2.6	x	64.9*	-2.2	0.0	75.7*

Screens: PubChem, several laboratories
